{"data": "Published values gathered from unrelated publications", "effect on": "enzyme activity", "mode": "inhibitor", "ABL1 G250E": "Tyrosine-protein kinase ABL1 (ABL1, Homo sapiens, UniProt P00519, G250E)", "ABL1": "Tyrosine-protein kinase ABL1 (ABL1, Homo sapiens, UniProt P00519)", "ABL1 T315I": "Tyrosine-protein kinase ABL1 (ABL1, Homo sapiens, UniProt P00519, T315I)"}
{"SMILES": "COc1cc2ncnc(Nc3ccc(Oc4ccccc4)c(C)c3C)c2cc1OC", "target": "ABL1 G250E", "setting": "1 µM", "inhibition [%]": 4}
{"SMILES": "O=C(CSc1nc2nccnc2c(=O)n1CCc1ccccc1)Nc1nccs1", "target": "ABL1", "setting": "10 µM", "inhibition [%]": 4}
{"SMILES": "CN(C)C1CCN(CC#Cc2nn(C3CCCC3)c3nc(NCc4ccccc4)ncc23)C1 (stereo not drawn)", "target": "ABL1", "assay": "FRET", "setting": "0.1 µM", "inhibition [%]": 1}
{"SMILES": "COc1cc2ncnc(Nc3ccc(Oc4ccccc4)cc3C)c2cc1OC", "target": "ABL1 G250E", "setting": "1 µM", "inhibition [%]": 14}
{"SMILES": "C=CC(=O)Nc1cc(Nc2nccc(Nc3cc(Cl)c(F)cc3C(C)(C)O)n2)c(OC)cc1N1CC[C@@H](N(C)C)C1", "target": "ABL1 T315I", "setting": "1 µM", "inhibition [%]": 18}
{"SMILES": "CNCc1ccc(-c2cc(-c3nc(-c4ccc(S(=O)(=O)C(C)C)cc4)cnc3N)on2)cc1", "target": "ABL1", "setting": "0.4 µM", "inhibition [%]": 11}
{"SMILES": "CNC(=O)c1cc2c(Oc3ccc(NC(=O)C4(C(=O)Nc5ccc(F)cc5)CC4)cc3)ccnc2cc1OC", "target": "ABL1 T315I", "assay": "radiometric", "setting": "1 µM", "inhibition [%]": 75}
{"SMILES": "CC/C(=N\\NC(=O)NCc1cccc(O)c1)c1ccc(O)c(C)c1O", "target": "ABL1", "setting": "0.1 µM", "inhibition [%]": -0.9}
{"SMILES": "CS(=O)(=O)Nc1cccc(-c2csc(NC(=O)CSc3nc4nccnc4c(=O)n3CCc3ccccc3)n2)c1", "target": "Tyrosine-protein kinase ABL1 (ABL1, Homo sapiens, UniProt P00519, E255K)", "setting": "10 µM", "inhibition [%]": -2}
{"SMILES": "COc1cc(-c2cc(-c3ccc(N4CCNCC4)cc3)cnc2N)cc(OC)c1OC", "target": "Tyrosine-protein kinase ABL1 (ABL1, Homo sapiens, UniProt P00519, H396P)", "setting": "0.1 µM", "inhibition [%]": 87}
{"SMILES": "CNc1cccc2cc(C(=O)Nc3ccc(C(=O)O)cc3)c(=O)[nH]c12", "target": "Tyrosine-protein kinase ABL1 (ABL1, Homo sapiens, UniProt P00519, Q252H)", "setting": "10 µM", "inhibition [%]": 0.4}
{"SMILES": "CSc1nc(C)c(-c2ccnc(Nc3ccc(N4CCOCC4)cc3)c2)[nH]1", "target": "ABL1", "setting": "10 µM", "inhibition [%]": 19.3}
